OXTR potentiator = potentiates the human oxytocin receptor response. actives 0.061% (n = 320,000). P30559. CHO-OTR cells, Fluo-8 calcium fluorescence, potentiator mode; 0% = oxytocin EC15, 100% = EC100. activation, % at 3 µM. AID 2445;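 active = activation above that plate's cutoff, the mean activation of tested compounds plus 3 SD, cut at about 6.6% in these data, passing the limit was not always enough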;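 note: 100% uses oxytocin at 75 nM as the full agonist control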
Target sequence (P30559 whole entry, looked up): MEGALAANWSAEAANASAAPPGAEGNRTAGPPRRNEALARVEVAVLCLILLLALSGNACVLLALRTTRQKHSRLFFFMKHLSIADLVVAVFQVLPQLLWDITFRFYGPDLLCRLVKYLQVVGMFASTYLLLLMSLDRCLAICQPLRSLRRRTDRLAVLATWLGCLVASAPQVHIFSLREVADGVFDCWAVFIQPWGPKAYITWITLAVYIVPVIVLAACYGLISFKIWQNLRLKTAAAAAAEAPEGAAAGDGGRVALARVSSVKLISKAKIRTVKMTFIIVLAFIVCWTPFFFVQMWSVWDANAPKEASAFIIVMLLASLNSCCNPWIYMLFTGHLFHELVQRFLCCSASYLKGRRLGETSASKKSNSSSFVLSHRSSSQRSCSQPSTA
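Dosing: Single dose, 3.0 µM nominal final compound concentration | Material: Human OTR in CHO cells | Technique: Kinetic Fluo-8 calcium fluorescence | Benchmarks: EC15 oxytocin alone as 0%, 75 nM oxytocin as 100% | Probe or stimulus: Oxytocin at about EC15, sub-maximal agonist stimulus | Incubation: Compound 6 min at room temperature before oxytocin, 100 s read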
V1aR counter = counter-screen for oxytocin receptor agonists: human V1a receptor agonists; P37288; CHO-V1R cells, Fluo-8 calcium fluorescence, agonist mode; 0% DMSO, 100% 3 nM vasopressin; activation, % at 3 µM; actives 0.25% (n = 320,000); AID 2797;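 active = activation above the mean activation of all tested compounds plus 3 SD, per screening run, cut at about 20% in these data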;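 note: signal is peak over basal fluorescence ratio across a 100 second FLIPR read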
zfTRPN1 agonist = agonists of zebrafish TRPN1 channel | HEK293 zebrafish TRPN1-YFP, Fluo-8 calcium fluorescence; 100% = response to 87 µM carbachol | activation, % at 3 µM | actives 0.18% (n = 220,000) | AID 1424;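 active = activation above its plate's cutoff, the mean activation of test wells on that plate plus 3 SD, cut at about 19% in these data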;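 note: 0% = DMSO alone and 100% = 87 µM carbachol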
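Material: zebrafish TRPN1-YFP in HEK293 cells. Doses: one dose of 3 µM, 0.3% DMSO. Incubation: dye 1 h 37 °C plus 30 min RT. Measured by: intracellular calcium fluorescence with Fluo-8.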
TRPML3 ag = activates the human TRPML3 channel; actives 0.29% (n = 220,000); HEK293 TRPML3-YFP, Fluo-8 calcium fluorescence; 100% = the carbachol control signal; Q8TDD5; activation, % at 3 µM;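 active = activation above its plate's cutoff, the mean activation of the plate's test wells plus 3 SD, cut at about 12% in these data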;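 note: 0% = DMSO only wells and 100% = carbachol wells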
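Test system – HEK293 line with stable expression of human TRPML3-YFP channel · Control set – carbachol 87 µM final as high control (100%), DMSO as low control (0%) · Signal – Fluo-8 calcium dye fluorescence, ex 470-495, em 515-575 nm · Incubation – 1-h 37 °C dye load, 5-s basal, 120-s post-compound reads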
OXTR agonist = agonists of human oxytocin receptor. CHO-OTR cells, Fluo-8 calcium fluorescence; normalized: DMSO 0%, oxytocin 100%. activation, % at 3 µM. actives 0.32% (n = 320,000);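 active = activation above the mean of all tested compounds plus 3 SD, cutoff set per screening run, cut at about 20% in these data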;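 note: peak over basal fluorescence ratio from a 100 s FLIPR kinetic read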
OXTR pot confirm = human OXTR potentiation, confirmation | shares compounds with OXTR potentiator | CHO-OTR cells, Fluo-8 calcium fluorescence; scaled from low-dose to maximal oxytocin | activation, % at 3 µM | 180 tested, under 10 active | AID 434985;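 active = mean percent activation over triplicates above a cutoff set from solvent-only control plates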;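 note: compounds tested in the presence of an EC15 dose of oxytocin; 0% = EC15 oxytocin with DMSO and 100% = EC100 oxytocin with DMSO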
* = called active by the depositor; nt = no result shown. Only some compounds are listed: those with a hit (about 0.55% of all), similar ones and a draw of the others.

SMILES | OXTR potentiator | V1aR counter | zfTRPN1 agonist | TRPML3 ag | OXTR agonist | OXTR pot confirm
Nc1c(C(=O)NCc2ccccc2)nnn1Cc1ccccc1 | -7.3 | 3.5 | -0.3 | -0.3 | 1.9 | nt
C[C@H](CO)N1C[C@H](C)[C@@H](CN(C)Cc2ccc(Oc3ccccc3)cc2)Oc2c(NS(=O)(=O)c3cn(C)cn3)cccc2C1=O | -2.2 | -0.3 | nt | nt | 1.2 | nt
CC(C)(C)OC(=O)N1CCCC(C(=O)Nc2ccc(C(=O)N3CCOCC3)cc2)C1 (stereo not given) | -3.2 | 1.1 | nt | nt | 1.8 | nt
O=C(O)CN(c1ccccc1F)S(=O)(=O)c1ccccc1 | 10.7* | 0.1 | 0.6 | 0.2 | 1.0 | -5.0
O=C(COc1ccc([N+](=O)[O-])cc1Cl)N1CCc2ccccc21 | -10.2 | 2.4 | nt | nt | -1.5 | nt
O=S(=O)(c1ccc(Cl)nc1)N1CCCc2ccccc21 | 8.3* | -0.6 | -1.1 | 0.1 | -2.2 | 0.7
Oc1ccc(C[C@H]2CNCCN2CCC23CC4CC(CC(C4)C2)C3)cc1 | -1.5 | 2.8 | nt | nt | 6.8 | nt
Cc1occc1C(=O)N1CCCC(N2CCN(c3ccccc3F)CC2)C1 (stereo not given) | -8.8 | 0.7 | nt | nt | -0.2 | nt
COc1ccc2nc(NC(=O)CSc3nnc(C)s3)sc2c1 | 10.2* | -0.2 | 1.2 | 0.0 | 1.4 | -4.2
CC1CCN(S(=O)(=O)c2cnc[nH]2)CC1 | 8.5* | 1.0 | nt | nt | -0.2 | -9.3
COc1ccc(S(=O)(=O)N(C)c2ccc(C(=O)NCC3CCCO3)cc2)cc1OC (stereo not given) | 14.5* | 1.1 | nt | nt | 1.7 | -3.7
CCOC(=O)N1CCN(c2ccc(S(=O)(=O)N3CCC(C)CC3)cc2[N+](=O)[O-])CC1 | -11.0 | 6.4 | nt | nt | 5.3 | nt
COc1ccc(CNC(=O)Cn2c(=O)n(CCC(=O)N3CCCCC3)c(=O)c3sccc32)cc1 | -2.9 | -1.6 | nt | nt | -0.2 | nt
O=C(NC(Cc1cccc(F)c1)C(=O)O)C1CCCCC1 (stereo not given) | 8.1* | 0.6 | nt | nt | 0.6 | -10.1
Cn1cccc1/C=N/n1c(-c2ccco2)n[nH]c1=S | 0.3 | -0.9 | 2.4 | 6.8 | -0.1 | nt
NC(=NCc1ccccc1)c1cccc([N+](=O)[O-])c1 | -0.5 | 1.3 | nt | nt | 1.8 | nt
CCOc1ccccc1CN1CCNC(=O)C1CC(=O)NCCCn1cccn1 (stereo not given) | -1.5 | 1.8 | nt | nt | -0.6 | nt
O=C(Nc1nnc(-c2ccccc2Cl)o1)c1ccco1 | -4.9 | 0.5 | -1.0 | -0.3 | 0.5 | nt
C[C@H](CO)N1C[C@H](C)[C@@H](CN(C)S(=O)(=O)c2cccs2)Oc2ccc(NC(=O)Nc3ccccc3)cc2C1=O | 14.9* | 2.9 | nt | nt | 2.6 | -6.8
COc1ccc(OCC(O)Cn2c(=N)n(Cc3ccccc3)c3ccccc32)cc1 (stereo not given) | -6.0 | 11.7 | -1.1 | -1.5 | 16.8 | nt
CCCC(=O)Nc1cc(S(=O)(=O)N2CCOCC2)ccc1N1CCCCC1 | 12.5* | 0.0 | nt | nt | -0.6 | -7.1
CCOC(=O)c1ccc2c(c1)N(CC)/C(=C\C=C1/SC(=S)N(CC)C1=O)N2CC | nt | nt | 0.1 | 0.2 | nt | nt
O=C(NC1CCCCC1)C1CCN(S(=O)(=O)c2cccc3cccnc23)CC1 | 14.5* | 0.7 | 0.5 | 1.0 | 1.4 | -4.2
Cc1cc(S(=O)(=O)Nc2ccc(C(=O)NCC3(N4CCCCC4)CCCCC3)cc2)ccc1F | 6.5 | 0.1 | nt | nt | 0.7 | nt
CCCCn1c(N)c(N(CC)C(=O)c2ccc(-c3ccc(Cl)cc3)o2)c(=O)[nH]c1=O | 11.5* | 0.0 | nt | nt | -0.1 | -10.7
CCCCCC(C)NC(=O)c1cc(S(=O)(=O)N2CCCCC2)ccc1N1CCOCC1 (stereo not given) | 3.0 | 0.4 | nt | nt | -2.1 | nt
COC1CCCCC1Nc1cccc(SC)c1 (stereo not given) | 11.8* | -1.1 | -1.4 | -0.2 | -1.3 | -2.9
